Ecoli WT expand: growth inhibitors of E. coli BW25113 wild type; OD600 absorbance; actives 0.15% (n = 98,000); growth inhibition, % at 100 µM; AID 710;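 active = growth inhibition above about 50% at one test dose, limit read from the data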;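 note: growth measured after 20 h incubation at 37 °C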
Ecoli tolC: E. coli tolC mutant growth inhibition; E. coli BW25113 tolC mutant growth, OD615; growth inhibition, % at 10 µM (by protocol); actives 2.2% (n = 65,000); AID 573;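 active = growth inhibition at or above a cutoff equal to the mean over every tested compound plus 3 SD, cut at about 60% in these data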;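 note: growth measured after 20 h incubation at 37 °C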
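Test system: tolC-deleted E. coli BW25113; medium: LB with kanamycin 50 µg/mL; compound: single-point testing at 10 µM; incubation: 20 h compound exposure of bacteria at 37 °C; signal: OD at 615 nm; evaluation: growth inhibition in percent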
Fibroblast inh: blocks proliferation of human lung fibroblasts | AID 719 | viability, % at 10 µM | LL 47 human lung fibroblast viability, ATP luminescence; active compounds read low | actives 1.1% (n = 85,000);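 active = viability at or below 50% in the single dose screen; inactive = viability above 50%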;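 note: compound exposure lasted 72 h before the ATP readout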
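Material: human lung fibroblast line LL 47, low passage; Evaluation: viability percentage against median untreated-cell control; Buffer or medium: 15% FBS in IMEM; Incubation: 72 h compound exposure at 37 °C after overnight plating; Dosing: 0.1% DMSO in all compound wells; Measured by: CellTiter-Glo luminescence.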
Jurkat tox 60K: reduces viability or proliferation of Jurkat cells | Jurkat E6.1 viability, ATP luminescence, 48 h | inhibition, % at 4 µM | actives 1.2% (n = 56,000) | AID 463;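 active = inhibition above the mean inhibition of all tested compounds plus 3 SD, cut at about 28% in these data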
H69AR inhibit: growth inhibitors of human H69AR lung tumor cells; H69AR lung tumor viability, ATP luminescence, 72 h; active compounds read low; viability, % at 10 µM; actives 6% (n = 85,000); AID 598;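 active = viability at or below 40%; inactive = viability above 40%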;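 note: multidrug resistant small cell line overexpressing MRP-1 efflux transporter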
HUVEC inhibit: human endothelial cell proliferation inhibition; HUVEC proliferation, CellTiter-Glo luminescence, 72 h; active compounds read low; viability, % at 10 µM (by protocol); actives 1.1% (n = 86,000); AID 648;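 active = viability at or below 30%; inactive = viability above 30%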
Numbers stand for hits; . = inactive; / = not tested or not shown. Rows were chosen to be rich in hits. Some 6.4% of all compounds tested hit in one or more screens of this group.

SMILES | Ecoli WT expand | Ecoli tolC | Fibroblast inh | Jurkat tox 60K | H69AR inhibit | HUVEC inhibit
COc1cc2cc(C(c3nnnn3C3CCCC3)N3CCc4ccccc43)c(=O)[nH]c2cc1OC (stereo not drawn) | . | . | 36 | . | 31 | .
COC(=O)c1ccccc1NC(=O)C1CC(=O)N(c2ccc(C)cc2)C1 (stereo not drawn) | . | / | . | / | 35 | .
Cc1ccc(C2c3c(oc4ccccc4c3=O)C(=O)N2c2nnc(C(C)C)s2)o1 (stereo not drawn) | . | . | . | . | 8.4 | .
COc1ccc2oc(=O)c(-c3nnc(NCc4ccco4)s3)cc2c1 | . | . | . | . | 2.6 | 19.9
Cc1cc2cc(C(c3nnnn3CC3CCCO3)N3CCCc4ccccc43)c(=O)[nH]c2cc1C (stereo not drawn) | . | . | . | . | . | .
CSc1nnc2c3cc(F)ccc3n(Cc3ccccc3)c2n1 | / | . | . | . | 33.5 | .
COc1ccc(-c2nn(-c3ccccc3)cc2C(=O)N2CCOCC2)cc1 | . | . | . | . | . | .
Cc1ccccc1-n1c(SC(C)C(=O)N2CCN(C)CC2)nc2ccccc2c1=O (stereo not drawn) | . | / | / | / | / | /
O=C(CCc1ccccc1)Nc1ccc(Cl)cn1 | . | . | . | 78 | 30 | .
COc1ccc(C)cc1S(=O)(=O)N(CC(=O)N1CCCC1)c1ccccc1 | . | . | . | . | . | .
O=C(CCn1c(=O)oc2ccccc21)N1CCN(c2ccccc2Cl)CC1 | . | . | . | 69 | 18 | .
Cc1[nH]c2ccccc2c1C(=O)CN1CCCCC1CCO (stereo not drawn) | . | . | . | . | . | .
O=C1C2C3C=CC(C3)C2C(=O)N1CNc1ccc(O)cc1 (stereo not drawn) | . | . | . | . | 29 | .
Cc1cc(=O)[nH]c(N=N/C(=N/Nc2ccccc2C)c2ccccc2)n1 | . | / | 24 | / | 26 | 12
CCOC(=O)N1CCC(n2c(SCC(=O)N3CCCC3)nc3ccccc3c2=O)CC1 | . | / | / | / | / | /
COC(=O)COc1ccc(S(=O)(=O)N2CCc3ccccc3C2)cc1 | . | / | 25 | / | . | 19
CCCC(=O)Nc1nc2ccc(NC(=O)c3ccc(Br)o3)cc2s1 | . | . | . | . | . | .
O=C(Nc1nc(-c2cccs2)cs1)c1ccc(Cl)cc1 | . | / | . | / | . | .
O=S(=O)(NCc1cc(-c2ccccc2)no1)c1ccc(Cl)cc1 | . | / | / | / | / | /
COc1ccc(C2CC(c3cccs3)=NN2C(=O)CSC2=NN3CCCC(=O)N=C3S2)cc1 (stereo not drawn) | . | / | . | / | . | .
CC(=O)C(=Nc1ccccc1Cl)NNc1ccc(Cl)cc1 | / | / | . | / | . | .
COc1cc(C(=O)Nc2nc(-c3cccs3)cs2)cc(OC)c1OC | . | 69.1 | . | . | 13.7 | .
CC1=CC(C)(C)N(S(=O)(=O)c2ccc(C)cc2)c2ccc(C)cc21 | . | / | . | / | 21.6 | .
Cc1ccc(C2CC(c3cccs3)=NN2C(=O)CSC2=NN3CCCC(=O)N=C3S2)cc1 (stereo not drawn) | . | / | . | / | 11 | .
CCOC(=O)CCS(=O)(=O)c1ccc(-c2ccc(S(=O)(=O)CCC(=O)OCC)cc2)cc1 | . | / | / | / | / | /
SMILES | Ecoli WT expand | Ecoli tolC | Fibroblast inh | Jurkat tox 60K | H69AR inhibit | HUVEC inhibit
O=C(CSc1nnnn1-c1cccc(F)c1)Nc1nc2ccccc2s1 | / | / | . | / | . | .
CCOC(=O)C(NC(=O)CCC(=O)Nc1ccc(S(N)(=O)=O)cc1)C(O)c1ccccc1 (stereo not drawn) | . | . | / | . | 31.6 | .
CCOC(=O)c1c(NC(=O)Cc2cccs2)sc(C(=O)NC2CCCC2)c1C | . | / | . | / | 28 | .
Cc1ccccc1COc1ccc(/C(O)=C2/C(=O)C(=O)N(CCCn3ccnc3)C2c2ccco2)cc1 (stereo not drawn) | / | . | . | / | . | .
COc1cc(OC)cc(C(=O)N(Cc2nc(-c3cccc(C)c3)no2)C(C)C)c1 | . | 66.6 | . | . | . | .
O=C1CCCC(=O)C1=Cc1c[nH]c2ccccc12 | . | / | / | / | / | /
Cn1c(=O)c(C(=O)NCCO)c(O)c2ccccc21 | . | . | . | . | . | .
COCCCNC(=O)/C=C/c1ccc(Cl)cc1Cl | . | / | / | / | / | /
N#CCCn1cc(/C=N/O)c(-c2ccc(-c3ccccc3)cc2)n1 | . | . | . | 43 | 32 | .
CCCCCCCOc1ccc(OC(=O)c2ccncc2)cc1 | . | / | . | / | . | .
CCCC(=O)Nc1ccc(C(=O)Nc2nnc(COCC)s2)cc1 | / | / | . | / | . | .
CN1c2ccsc2C(O)=C(C(=S)Nc2ccc(F)c(Cl)c2)S1(=O)=O | . | / | . | / | . | .
O=C(Cc1ccccc1F)Nc1nc(-c2cccs2)cs1 | . | 91.2 | . | . | . | .
Cc1ccc(C(C(=O)NC2CCCC2)N(Cc2cccs2)C(=O)CNC(=O)c2cccs2)o1 (stereo not drawn) | . | 65.8 | / | . | / | /
CCOc1ccc(OCCOCCn2ccnc2)cc1 | . | / | . | / | . | .
Cc1c(C(N)=O)sc2ncn(CC(=O)N3CCC(C)CC3)c(=O)c12 | . | / | . | / | . | .
